Laboratory results as given in ChEMBL document CHEMBL1944511, “Bakuchiol derivatives as novel and potent cytotoxic agents: a report” (Eur J Med Chem, 2012).

What was measured:
[1] = tested on: IMR-32; experiment: Growth inhibition of human IMR32 cells at 10 uM after 48 hrs by sulpharhodamine B assay; format: functional; conditions: IMR-32, 48 h, read-out: GI
Outline: (§1)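 This is the SRB protein-stain assay on adherent cells in RPMI-1640/MEM with 10% FCS. Each compound in DMSO (vehicle <0.2%) was applied at a single fixed concentration for 48 h. Cells were fixed with TCA and stained with SRB, and the dye was solubilised in Tris and read at 570/620 nm. Percent growth inhibition is relative to vehicle-treated controls, reported as mean ± SD of three experiments run in triplicate.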

[2] = tested on: HEp-2; experiment: Growth inhibition of human Hep2 cells at 10 uM after 48 hrs by sulpharhodamine B assay; format: functional; conditions: HEp-2, 48 h, read-out: GI; outline: as §1
[3] = tested on: A549; experiment: Growth inhibition of human A549 cells at 10 uM after 48 hrs by sulpharhodamine B assay; format: functional; conditions: A549, 48 h, read-out: GI; outline: as §1
[4] = tested on: MCF7; experiment: Growth inhibition of human MCF7 cells at 20 uM after 48 hrs by sulpharhodamine B assay; format: functional; conditions: MCF7, 48 h, read-out: GI; outline: as §1
[5] = tested on: MCF7; experiment: Growth inhibition of human MCF7 cells at 10 uM after 48 hrs by sulpharhodamine B assay; format: functional; conditions: MCF7, 48 h, read-out: GI; outline: as §1
[6] = tested on: HEp-2; experiment: Cytotoxicity against human Hep2 cells after 48 hrs by sulpharhodamine B assay; format: functional, cell-based; conditions: HEp-2, 48 h
Outline: (§2)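 Cells were grown in RPMI-1640/MEM with 10% FCS and penicillin/streptomycin at 37 °C under 5% CO2, then seeded and left to adhere overnight. Analogs in DMSO (vehicle <0.2%) were added at several concentrations for 48 h. Cells were fixed with cold 50% TCA, stained with 0.4% SRB in 1% acetic acid, solubilised in 10 mM Tris, and read at OD 570/620 nm. IC50 came from non-linear regression.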

[7] = tested on: A549; experiment: Cytotoxicity against human A549 cells after 48 hrs by sulpharhodamine B assay; format: functional, cell-based; conditions: A549, 48 h; outline: as §2
[8] = tested on: OVCAR-5; experiment: Growth inhibition of human OVCAR5 cells at 50 uM after 48 hrs by sulpharhodamine B assay; format: functional; conditions: OVCAR-5, 48 h, read-out: GI; outline: as §1
[9] = tested on: DU-145; experiment: Cytotoxicity against human DU145 cells after 48 hrs by sulpharhodamine B assay; format: functional, cell-based; conditions: DU-145, 48 h; outline: as §2
[10] = tested on: PC-3; experiment: Growth inhibition of human PC3 cells at 30 uM after 48 hrs by sulpharhodamine B assay; format: functional; conditions: PC-3, 48 h, read-out: GI
Outline: (§3)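 Cells grown in RPMI-1640/MEM with 10% FCS, penicillin/streptomycin, 37 °C, 5% CO2. Seeded in 96-well plates, allowed to adhere overnight, then exposed 48 h to analogs in DMSO (vehicle <0.2% in controls). TCA-fixed, stained with 0.4% SRB in 1% acetic acid, dye solubilized in 10 mM Tris base, OD 570 nm (ref 620 nm). Mean ± SD of three experiments run in triplicate.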

[11] = tested on: HCT-15; experiment: Growth inhibition of human HCT15 cells at 5 uM after 48 hrs by sulpharhodamine B assay; format: functional; conditions: HCT-15, 48 h, read-out: GI; outline: as §1
[12] = tested on: HCT-15; experiment: Growth inhibition of human HCT15 cells at 20 uM after 48 hrs by sulpharhodamine B assay; format: functional; conditions: HCT-15, 48 h, read-out: GI; outline: as §1
[13] = tested on: MCF7; experiment: Cytotoxicity against human MCF7 cells after 48 hrs by sulpharhodamine B assay; format: functional, cell-based; conditions: MCF7, 48 h; outline: as §2
[14] = tested on: IMR-32; experiment: Growth inhibition of human IMR32 cells at 20 uM after 48 hrs by sulpharhodamine B assay; format: functional; conditions: IMR-32, 48 h, read-out: GI; outline: as §1
[15] = tested on: HeLa; experiment: Growth inhibition of human HeLa cells at 50 uM after 48 hrs by sulpharhodamine B assay; format: functional; conditions: read-out: GI; outline: as §1
[16] = tested on: MCF7; experiment: Growth inhibition of human MCF7 cells at 30 uM after 48 hrs by sulpharhodamine B assay; format: functional; conditions: MCF7, 48 h, read-out: GI; outline: as §1
[17] = tested on: HEp-2; experiment: Growth inhibition of human Hep2 cells at 5 uM after 48 hrs by sulpharhodamine B assay; format: functional; conditions: HEp-2, 48 h, read-out: GI; outline: as §1
[18] = tested on: HEp-2; experiment: Growth inhibition of human Hep2 cells at 30 uM after 48 hrs by sulpharhodamine B assay; format: functional; conditions: HEp-2, 48 h, read-out: GI; outline: as §1
[19] = tested on: DU-145; experiment: Growth inhibition of human DU145 cells at 10 uM after 48 hrs by sulpharhodamine B assay; format: functional; conditions: DU-145, 48 h, read-out: GI; outline: as §1
[20] = tested on: DU-145; experiment: Growth inhibition of human DU145 cells at 20 uM after 48 hrs by sulpharhodamine B assay; format: functional; conditions: DU-145, 48 h, read-out: GI; outline: as §1
[21] = tested on: THP-1; experiment: Growth inhibition of human THP1 cells at 50 uM after 48 hrs by sulpharhodamine B assay; format: functional; conditions: THP-1, 48 h, read-out: GI; outline: as §3
[22] = tested on: HEp-2; experiment: Growth inhibition of human Hep2 cells at 20 uM after 48 hrs by sulpharhodamine B assay; format: functional; conditions: HEp-2, 48 h, read-out: GI; outline: as §1
[23] = tested on: PC-3; experiment: Growth inhibition of human PC3 cells at 20 uM after 48 hrs by sulpharhodamine B assay; format: functional; conditions: PC-3, 48 h, read-out: GI; outline: as §1
[24] = tested on: THP-1; experiment: Growth inhibition of human THP1 cells at 10 uM after 48 hrs by sulpharhodamine B assay; format: functional; conditions: THP-1, 48 h, read-out: GI; outline: as §3
[25] = tested on: OVCAR-5; experiment: Growth inhibition of human OVCAR5 cells at 30 uM after 48 hrs by sulpharhodamine B assay; format: functional; conditions: OVCAR-5, 48 h, read-out: GI; outline: as §1
[26] = tested on: THP-1; experiment: Growth inhibition of human THP1 cells at 20 uM after 48 hrs by sulpharhodamine B assay; format: functional; conditions: THP-1, 48 h, read-out: GI; outline: as §3
[27] = tested on: HeLa; experiment: Growth inhibition of human HeLa cells at 30 uM after 48 hrs by sulpharhodamine B assay; format: functional; conditions: read-out: GI; outline: as §1
[28] = tested on: HEp-2; experiment: Growth inhibition of human Hep2 cells at 50 uM after 48 hrs by sulpharhodamine B assay; format: functional; conditions: HEp-2, 48 h, read-out: GI; outline: as §1
[29] = tested on: A549; experiment: Growth inhibition of human A549 cells at 30 uM after 48 hrs by sulpharhodamine B assay; format: functional; conditions: A549, 48 h, read-out: GI; outline: as §1
[30] = tested on: IMR-32; experiment: Growth inhibition of human IMR32 cells at 5 uM after 48 hrs by sulpharhodamine B assay; format: functional; conditions: IMR-32, 48 h, read-out: GI; outline: as §1
[31] = tested on: PC-3; experiment: Growth inhibition of human PC3 cells at 10 uM after 48 hrs by sulpharhodamine B assay; format: functional; conditions: PC-3, 48 h, read-out: GI; outline: as §1
[32] = tested on: PC-3; experiment: Growth inhibition of human PC3 cells at 50 uM after 48 hrs by sulpharhodamine B assay; format: functional; conditions: PC-3, 48 h, read-out: GI; outline: as §3
[33] = tested on: A549; experiment: Growth inhibition of human A549 cells at 5 uM after 48 hrs by sulpharhodamine B assay; format: functional; conditions: A549, 48 h, read-out: GI; outline: as §1
[34] = tested on: A549; experiment: Growth inhibition of human A549 cells at 20 uM after 48 hrs by sulpharhodamine B assay; format: functional; conditions: A549, 48 h, read-out: GI; outline: as §1
[35] = tested on: IMR-32; experiment: Growth inhibition of human IMR32 cells at 50 uM after 48 hrs by sulpharhodamine B assay; format: functional; conditions: IMR-32, 48 h, read-out: GI; outline: as §1
[36] = tested on: MCF7; experiment: Growth inhibition of human MCF7 cells at 5 uM after 48 hrs by sulpharhodamine B assay; format: functional; conditions: MCF7, 48 h, read-out: GI; outline: as §1
[37] = tested on: PC-3; experiment: Cytotoxicity against human PC3 cells after 48 hrs by sulpharhodamine B assay; format: functional, cell-based; conditions: PC-3, 48 h; outline: as §2
[38] = tested on: PC-3; experiment: Growth inhibition of human PC3 cells at 5 uM after 48 hrs by sulpharhodamine B assay; format: functional; conditions: PC-3, 48 h, read-out: GI; outline: as §3
[39] = tested on: THP-1; experiment: Cytotoxicity against human THP1 cells after 48 hrs by sulpharhodamine B assay; format: functional, cell-based; conditions: THP-1, 48 h; outline: as §2
[40] = tested on: HCT-15; experiment: Cytotoxicity against human HCT15 cells after 48 hrs by sulpharhodamine B assay; format: functional, cell-based; conditions: HCT-15, 48 h; outline: as §2
[41] = tested on: MCF7; experiment: Growth inhibition of human MCF7 cells at 50 uM after 48 hrs by sulpharhodamine B assay; format: functional; conditions: MCF7, 48 h, read-out: GI; outline: as §1
[42] = tested on: IMR-32; experiment: Growth inhibition of human IMR32 cells at 30 uM after 48 hrs by sulpharhodamine B assay; format: functional; conditions: IMR-32, 48 h, read-out: GI; outline: as §1
[43] = tested on: DU-145; experiment: Growth inhibition of human DU145 cells at 5 uM after 48 hrs by sulpharhodamine B assay; format: functional; conditions: DU-145, 48 h, read-out: GI; outline: as §1
[44] = tested on: THP-1; experiment: Growth inhibition of human THP1 cells at 5 uM after 48 hrs by sulpharhodamine B assay; format: functional; conditions: THP-1, 48 h, read-out: GI; outline: as §3
[45] = tested on: HCT-15; experiment: Growth inhibition of human HCT15 cells at 10 uM after 48 hrs by sulpharhodamine B assay; format: functional; conditions: HCT-15, 48 h, read-out: GI; outline: as §1
[46] = tested on: THP-1; experiment: Growth inhibition of human THP1 cells at 30 uM after 48 hrs by sulpharhodamine B assay; format: functional; conditions: THP-1, 48 h, read-out: GI; outline: as §3
[47] = tested on: A549; experiment: Growth inhibition of human A549 cells at 50 uM after 48 hrs by sulpharhodamine B assay; format: functional; conditions: A549, 48 h, read-out: GI; outline: as §1
[48] = tested on: SF-295; experiment: Cytotoxicity against human SF295 cells after 48 hrs by sulpharhodamine B assay; format: functional, cell-based; conditions: SF-295, 48 h; outline: as §2
[49] = tested on: HL-60; experiment: Induction of apoptosis in human HL60 cells assessed as loss of mitochondrial membrane potential at 5 uM after 24 hrs by rodamine-123 staining-based flow cytometric analysis (reference value: 6%); format: functional

C=C[C@@](C)(/C=C/c1ccc(OC(C)=O)cc1)CCC=C(C)C [ACETYLBAKUCHIOL]
inhibition of growth at 10 µM [1]: 34%
inhibition of growth at 10 µM [2]: 30%
inhibition of growth at 10 µM [3]: 22%
inhibition of growth at 20 µM [4]: 44%
inhibition of growth at 10 µM [5]: 31%
IC50 [6]: 20 µM
IC50 [7]: 40 µM
inhibition of growth at 50 µM [8]: 71%
IC50 [9]: 26 µM
inhibition of growth at 30 µM [10]: 60%
inhibition of growth at 5 µM [11]: 31%
inhibition of growth at 20 µM [12]: 57%
IC50 [13]: 25 µM
inhibition of growth at 20 µM [14]: 48%
inhibition of growth at 50 µM [15]: 63%
inhibition of growth at 30 µM [16]: 56%
inhibition of growth at 5 µM [17]: 14%
inhibition of growth at 30 µM [18]: 51%
inhibition of growth at 10 µM [19]: 29%
inhibition of growth at 20 µM [20]: 42%
inhibition of growth at 50 µM [21]: 81%
inhibition of growth at 20 µM [22]: 46%
inhibition of growth at 20 µM [23]: 45%
inhibition of growth at 10 µM [24]: 44%
inhibition of growth at 30 µM [25]: 62%
inhibition of growth at 20 µM [26]: 50%
inhibition of growth at 30 µM [27]: 45%
inhibition of growth at 50 µM [28]: 52%
inhibition of growth at 30 µM [29]: 60%
inhibition of growth at 5 µM [30]: 27%
inhibition of growth at 10 µM [31]: 32%
inhibition of growth at 50 µM [32]: 67%
inhibition of growth at 5 µM [33]: 13%
inhibition of growth at 20 µM [34]: 1%
inhibition of growth at 50 µM [35]: 71%
inhibition of growth at 5 µM [36]: 15%
IC50 [37]: 23 µM
inhibition of growth at 5 µM [38]: 21%
IC50 [39]: 18 µM
IC50 [40]: 11 µM
inhibition of growth at 50 µM [41]: 75%
inhibition of growth at 30 µM [42]: 59%
inhibition of growth at 5 µM [43]: 19%
inhibition of growth at 5 µM [44]: 34%
inhibition of growth at 10 µM [45]: 46%
inhibition of growth at 30 µM [46]: 63%
inhibition of growth at 50 µM [47]: 72%
IC50 [48]: 8 µM

CC[C@@]1(O)C(=O)OCc2c1cc1n(c2=O)Cc2cc3ccccc3nc2-1 [CAMPTOTHECIN]
Activity [49]: 55.5%
